Experimental data: ChEMBL document CHEMBL2157864, “Microwave-assisted synthesis of hydroxyphenyl nitrones with protective action against oxidative stress” (Eur J Med Chem, 2012)
Activity calls are given as the source filed them. No cut-off for these calls is given here.

Tests used:
[1] = Permeability of the compound after 4 hrs by PAMPA assay; type: ADME; conditions: read-out: permeability
[2] = Antioxidant activity against peroxynitrite assessed as inhibition of alpha-synuclein aggregate formation at 50 uM by Western blot analysis; type: functional
Procedure, shortened: (§1)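 α-Synuclein (5 μM) exposed to authentic ONOO⁻ (200 μM) with compound (50 μM) or 1% DMSO; 12% SDS-PAGE, western blot with anti-αS and anti-3-nitrotyrosine antibodies; densitometry of anti-nitrotyrosine blots used for dose-response. Reverse-addition ONOO⁻ control included.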

[3] = Antioxidant activity against peroxynitrite assessed as inhibition of RNAse nitration by Western blot analysis; type: functional
Procedure, shortened: (§2)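 RNase A or cytochrome c (5 μM) treated with authentic ONOO⁻ (200 μM) in presence of compound; 12% SDS-PAGE and western blot probed with anti-3-nitrotyrosine antibody.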

[4] = Antioxidant activity against peroxynitrite assessed as inhibition of cytochrome c nitration by Western blot analysis; type: functional; procedure, shortened: as §2
Astrocyte = experiment: Antiinflammatory activity in rat primary astrocytes assessed as inhibition of LPS-induced nitrite production at 10 uM incubated for 1 hr prior to LPS-challenge measured after 24 hrs by Greiss method; type: functional, cell-based
Procedure, shortened: (§3)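 Rat primary glial cultures (microglia or astrocytes) pre-incubated 1 h with compound, then 24 h with LPS (10 μg/mL); nitrite in culture medium measured by Griess reaction. Means ± SD of three experiments.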

[5] = Antioxidant activity against peroxynitrite assessed as inhibition of alpha-synuclein nitration at 50 uM by Western blot analysis; type: functional; procedure, shortened: as §1
[6] = Cytotoxicity against rat primary astrocytes at 10 uM after 24 hrs by MTT assay; type: cell-based; conditions: astrocyte
Procedure, shortened: (§4)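 Rat primary astrocyte or microglia cultures exposed 24 h to compound (10 μM); cytotoxicity assessed in vitro.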

Microglia = experiment: Antiinflammatory activity in rat primary microglia cells assessed as inhibition of LPS-induced nitrite production at 10 uM incubated for 1 hr prior to LPS-challenge measured after 24 hrs by Greiss method; type: functional; procedure, shortened: as §3
SH-SY5Y [7] = experiment: Cytotoxicity against human SH-SY5Y cells at 10 to 100 uM after 24 hrs by MTT assay; type: cell-based
Procedure, shortened: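 SH-SY5Y human neuroblastoma cells exposed to compound (10–100 μM) for 24 h; viability by MTT assay.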

[8] = Cytotoxicity against rat primary microglia cells at 10 uM after 24 hrs by MTT assay; type: cell-based; procedure, shortened: as §4
[9] = Antioxidant activity against peroxyl radical production assessed as trolox equivalent by ORAC assay; type: functional
Procedure, shortened: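 Oxygen radical absorbance capacity assay, fluorescein as fluorescent probe, peroxyl radical scavenging; expressed as μmol Trolox equivalents per μmol compound, mean of n = 3 ± SD.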

SH-SY5Y [10] = experiment: Neuroprotective activity against SIN1-induced toxicity in human SH-SY5Y cells at 50 to 500 uM after 24 hrs by MTT assay; type: functional, cell-based
Procedure, shortened: (§5)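 SH-SY5Y cells pre-incubated 1 h with compound, then challenged with SIN-1 (0.5 mM; ONOO⁻ generation about 9 μM per minute by DHR method) or vehicle; viability by MTT assay. Mean ± SD, three independent experiments.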

SH-SY5Y [11] = experiment: Neuroprotective activity against 6OHDA-induced toxicity in human SH-SY5Y cells assessed as cell viability at 10 uM after 24 hrs by MTT assay (reference value: 75%); type: functional; conditions: read-out: Activity
SH-SY5Y [12] = experiment: Neuroprotective activity against SIN1-induced toxicity in human SH-SY5Y cells after 24 hrs by MTT assay; type: functional, cell-based; procedure, shortened: as §5
[13] = Antioxidant activity against CO3 radical production by Western blot analysis; type: functional
SH-SY5Y [14] = experiment: Neuroprotective activity against SIN1-induced toxicity in human SH-SY5Y cells assessed as cell viability at 100 uM after 24 hrs by MTT assay relative to control; type: functional; conditions: read-out: Activity; procedure, shortened: as §5
[15] = Antioxidant activity against peroxynitrite assessed as inhibition of alpha-synuclein nitration by Western blot analysis; type: functional; procedure, shortened: as §1
[16] = Antioxidant activity against peroxynitrite radical at 50 uM by mass spectroscopic analysis; type: functional
Procedure, shortened: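 Compound (50 μM) reacted with 500 μM ONOO⁻ in 50 mM potassium phosphate, pH 7.4, without NaNO₂; reaction products resolved chromatographically and characterised by mass spectrometry.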

SH-SY5Y [17] = experiment: Neuroprotective activity against SIN1-induced toxicity in human SH-SY5Y cells assessed as cell viability at 500 uM after 24 hrs by MTT assay relative to control; type: functional; conditions: read-out: Activity; procedure, shortened: as §5
[18] = Antioxidant activity against OH radical production by Western blot analysis; type: functional
[19] = Antioxidant activity against NO2 radical assessed as mono nitreated derivative formation at 50 uM by mass spectroscopic analysis; type: functional
Procedure, shortened: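 Compound (50 μM) preincubated with excess NaNO₂ (4 mM), converting •OH to •NO₂, then 500 μM ONOO⁻ in 50 mM potassium phosphate, pH 7.4; products analysed by chromatography with mass spectrometry, tracking nitrated-product peak.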

[20] = Antioxidant activity against NO2 radical production by Western blot analysis; type: functional

Row | SMILES | Papp at 4 h [1] | inhibition (Astrocyte) | Activity [6] | inhibition (Microglia) | Activity (SH-SY5Y [7]) | Activity [8] | Activity [9] | viability at 10 µM (SH-SY5Y [11]) | further results
1 | CC(C)(C)c1cc(/C=[N+](\[O-])C(C)(C)C)cc(C(C)(C)C)c1O | 10.2 ×10⁻⁶ cm/s | Active | Non-toxic | Active | Non-toxic | Non-toxic | 2 equiv | 100% | inhibition [2]: Active; inhibition [3]: Active; inhibition [4]: Active; inhibition [5]: Active; Activity (SH-SY5Y [10]): inactive
2 | CC(C)(C)/[N+]([O-])=C/c1ccccc1 | – | – | – | – | – | – | 0.014 equiv | – | –
3 | CC(C)(C)/[N+]([O-])=C/c1ccc(O)cc1 | 0.2 ×10⁻⁶ cm/s | Active | Non-toxic | Active | Non-toxic | Non-toxic | 3.2 equiv | 100% | inhibition [2]: Active; inhibition [3]: Active; inhibition [4]: Active; inhibition [5]: Active; Activity (SH-SY5Y [12]): Dose-dependent effect; Activity [13]: Active; viability at 100 µM (SH-SY5Y [14]): 91%; inhibition [15]: Dose-dependent effect; Activity [16]: Active; viability at 500 µM (SH-SY5Y [17]): 100%; Activity [18]: Active; Activity [19]: Active; Activity [20]: Active
4 | CCn1cc(C(=O)O)c(=O)c2cc(F)c(N3CCNCC3)nc21 [ENOXACIN] | 1.7 ×10⁻⁶ cm/s | – | – | – | – | – | – | – | –
5 | CNCCCN1c2ccccc2CCc2ccccc21 [DESIPRAMINE] | 14.4 ×10⁻⁶ cm/s | – | – | – | – | – | – | – | –

Now from value to compound, other results behind:

Row | Papp at 4 h [1] | SMILES | inhibition (Astrocyte) | Activity [6] | inhibition (Microglia) | Activity (SH-SY5Y [7]) | Activity [8] | Activity [9] | viability at 10 µM (SH-SY5Y [11]) | further results
6 | 1.6 ×10⁻⁶ cm/s | CN1C(C(=O)Nc2ccccn2)=C(O)c2ccccc2S1(=O)=O [PIROXICAM] | – | – | – | – | – | – | – | –
7 | 37.5 ×10⁻⁶ cm/s | CC(C)(C)/[N+]([O-])=C/c1ccccc1O | Active | Non-toxic | Active | Non-toxic | Non-toxic | 2.6 equiv | 100% | Activity (SH-SY5Y [10]): inactive
